The values that follow come from ChEMBL document CHEMBL4411261, “Down-Regulation of the Androgen Receptor by G-Quadruplex Ligands Sensitizes Castration-Resistant Prostate Cancer Cells to Enzalutamide” (J Med Chem, 2018).

Test [1] is described as follows: Stabilization of AGTGAGAGTGAGAGAGAGAGTGAGAGTGAGAGTGA/TCACTCTCACTCTCACTCTCTCTCTCACTCTCACT dsDNA (unknown origin) assessed as change in melting temperature at 16 uM after 16 hrs in presence of 100 mM K+ by CD spectra analysis. In short, it runs like this:
(§1)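 CD: oligos at 4 μM final in 10 mM lithium cacodylate pH 7.4, 100 mM KCl, annealed 95 °C 5 min then 4 h room temperature; duplex from equimolar strands. Ligand 16 μM final, 16 h room temperature. Spectra 230−320 nm, 5 mm cell, two scans averaged at 20 °C, buffer-subtracted; melting from spectra 20−90 °C in 5 °C steps.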

Test [2] deals with PC-3. Description: Effect on c-MYC mRNA expression in human PC3 cells at IC50 after 48 hrs by RT-PCR analysis. Type of test: functional, cell-based. In short, it runs like this: (§2)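 Transcripts quantified by TaqMan real-time PCR with RNaseP as normalizer; relative quantity versus untreated cells by the 2−ΔΔCt method. Panel genes measured with a 92-gene cancer-mechanism TaqMan array.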

Test [3] concerns Quadruplex DNA. Description: Stabilization of AR G-quadruplex oligonucleotide in human 22Rv1 cells assessed as reduction in AR-FL protein level at IC50 after 48 hrs by Western immunoblot assay. Type of test: cell-based.
Test [4] relates to Quadruplex DNA. Description: Stabilization of AR1 G-quadruplex oligonucleotide (unknown origin) assessed as melting temperature at 16 uM after 16 hrs in presence of 100 mM K+ by CD spectra analysis (reference value: 74.9 +/- 0.3 degreeC). Type of test: nucleic-acid assay.
The subject of test [5] is DU-145. Description: Cytotoxicity against human DU145 cells assessed as reduction in cell viability after 48 hrs by MTS assay. Type of test: functional, cell-based. As to conditions: DU-145, 48 h. In outline:
(§3)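 Cells kept in RPMI-1640 with 10% fetal calf serum, 37 °C, 5% CO2. Seeded, after 24 h treated with 0.0001, 0.001, 0.01, 0.1, 1 and 10 μM compound (DMSO stocks freshly diluted in medium) for 48 h. MTS added 4 h, absorbance 490 nm; IC50 from curves of % viability inhibition versus DMSO-treated cells against log concentration.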

In test [6] the test system is Quadruplex DNA. Description: Stabilization of AR G-quadruplex oligonucleotide in human LNCAP cells assessed as reduction in AR-FL protein level by immunoblotting assay. Type of test: cell-based. In short, it runs like this:
(§4)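 Lysate proteins immunoblotted. Vinculin or β-actin used as loading control, peroxidase-linked secondary antibodies, ECL chemiluminescent detection, autoradiography, densitometric scan. Untreated cells received DMSO.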

Test [7] relates to Quadruplex DNA. Description: Stabilization of AR3 G-quadruplex oligonucleotide (unknown origin) assessed as melting temperature at 16 uM after 16 hrs in presence of 100 mM K+ by CD spectra analysis (reference value: 78.8 +/- 1.7 degreeC). Type of test: nucleic-acid assay.
The subject of test [8] is Quadruplex DNA. The test can be described thus: Stabilization of AR G-quadruplex oligonucleotide in human 22Rv1 cells assessed as down-regulation of CCND1 mRNA expression at IC50 after 48 hrs by RT-PCR analysis. Type of test: cell-based. In outline: as §2
Test [9] can be described thus: Binding affinity to 5'-Biotinylated-AGTGAGAGTGAGAGAGAGAGTGAGAGTGAGAGTGA ssDNA (unknown origin) by SPR analysis. In short, it runs like this: (§5)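 SPR on streptavidin chip; 5′-biotinylated oligo folded by heating 95 °C 5 min in 10 mM lithium cacodylate, 150 mM KCl, then immobilized at 30 nM to about 600 RU; empty reference cell. Compound 0.7−400 nM in HEPES-KCl (pH 7.4, 0.15 M KCl, 3 mM EDTA) at 40 °C, 40 μL/min, 260 s contact, 600 s dissociation; glycine pH 2.0 regeneration; steady-state affinity fit; at least two independent runs.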
Background: Surface plasmon resonance follows binding to a sensor surface in real time, without labels.

The test system of test [10] is CWR22R. Description: Effect on c-MYC mRNA expression in human 22Rv1 cells at IC50 after 48 hrs by RT-PCR analysis. Type of test: functional, cell-based. In outline: as §2
Test [11] can be described thus: Stabilization of 5'-FAM/3'-TAMRA labelled CTATAGCGCGCTATAG dsDNA (unknown origin) assessed as change in melting temperature t1/2 at 1 uM after 16 hrs in presence of 100 mM K+ by FRET assay. In short, it runs like this: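 FRET melting: FAM/TAMRA dual-labelled oligos (0.25 μM) folded in 10 mM lithium cacodylate pH 7.4 with 100 mM KCl (95 °C 5 min, cooled 4 h); ligand added at 1 μM final, 16 h room temperature. FAM emission followed 30−95 °C at 1 °C/min; curves normalized 0 to 1, T1/2 at 0.5 fraction.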

Test [12] concerns DU-145. Description: Effect on JUN mRNA expression in human DU145 cells at IC50 after 48 hrs by RT-PCR analysis. Type of test: functional, cell-based. In outline:
as §2

Test [13] relates to Quadruplex DNA. Description: Stabilization of AR G-quadruplex oligonucleotide in human 22Rv1 cells assessed as reduction in AR-VS protein level at IC50 after 48 hrs by Western immunoblot assay. Type of test: cell-based.
For test [14], the system named is CWR22R. The test can be described thus: Synergistic cytotoxicity against human 22Rv1 cells expressing full length androgen receptor H875Y point mutant assessed as ED75 for Enzalutamide at 0.001 to 0.1 uM after 72 hrs by MTS assay. Type of test: functional. In outline:
(§6)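 Cells in RPMI-1640 with 10% fetal calf serum were exposed to ligand (0.001−0.1 μM) plus enzalutamide (0.5−50 μM) at a fixed ratio, five concentrations, for 72 h at 37 °C, 5% CO2. Viability read by MTS absorbance at 490 nm after 4 h. Combination index computed at ED50 and ED75 by the Chou–Talalay method.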
On the technique in general: Tetrazolium dyes change colour on reduction, which living cells bring about.

The test system of test [15] is PNT1A. The test can be described thus: Cytotoxicity against human PNT1A cells assessed as reduction in cell viability after 48 hrs by MTS assay. Type of test: cell-based. In short, it runs like this: as §3
The test system of test [16] is Quadruplex DNA. The test can be described thus: Stabilization of AR G-quadruplex oligonucleotide in human LNCAP cells assessed as down-regulation of KLK3 mRNA expression at IC50 after 48 hrs by RT-PCR analysis. Type of test: cell-based. In outline: as §2
The test system of test [17] is PC-3. Description: Synergistic cytotoxicity against human PC3 cells assessed as ED50 for Enzalutamide at 0.001 to 0.1 uM after 72 hrs by MTS assay. As to conditions: PC-3, 72 h.
For test [18], the system named is PC-3. Description: Effect on JUN mRNA expression in human PC3 cells at IC50 after 48 hrs by RT-PCR analysis. Type of test: functional, cell-based. In outline:
as §2

Test [19] in a line: Stabilization of AGTGAGAGTGAGAGAGAGAGTGAGAGTGAGAGTGA ssDNA (unknown origin) assessed as effect on conformational change at 16 uM after 16 hrs in presence of 100 mM K+ by CD spectra analysis. In short, it runs like this: as §1
Test [20] addresses Quadruplex DNA. The test can be described thus: Binding affinity to 5'-Biotinylated-AR1 G-quadruplex oligonucleotide (unknown origin) by SPR analysis. Type of test: nucleic-acid assay. In outline: as §5
Test [21] relates to CWR22R. Description: Synergistic cytotoxicity against human 22Rv1 cells expressing full length androgen receptor H875Y point mutant assessed as combination index for reduction in cell viability measured at ED50 Enzalutamide at 0.001 to 0.1 uM after 72 hrs by MTS assay based Chou and Talay's plot analysis. Type of test: functional. In short, it runs like this: as §6
The subject of test [22] is Quadruplex DNA. Description: Stabilization of AR G-quadruplex oligonucleotide in human DU145 cells assessed as down-regulation of ITGB3 mRNA expression at IC50 after 48 hrs by RT-PCR analysis. Type of test: cell-based. In short, it runs like this: as §2
Test [23] deals with Quadruplex DNA. The test can be described thus: Stabilization of AR G-quadruplex oligonucleotide in human LNCAP cells assessed as reduction in PSA protein level by immunoblotting assay. Type of test: cell-based. In short, it runs like this:
as §4
On the technique in general: In western blotting, separated proteins are transferred to a membrane and probed.

The subject of test [24] is Quadruplex DNA. The test can be described thus: Binding affinity to 5'-Biotinylated-AR1 G-quadruplex oligonucleotide (unknown origin) by SPR analysis relative to control. Type of test: nucleic-acid assay.

Calls of active or inactive are those of the source. The rule behind the calls is not given here.

For orientation: ΔTm means the change in melting temperature against a reference sample. As usually defined, the IC50 is the concentration needed to halve the response being measured. A word on the Kd: it is the constant that tells how readily two partners part at equilibrium. A lower Kd goes with tighter binding. What is called EC50 is the concentration needed to bring the measured effect to its halfway point. `CN(C)CCCn1c(=O)c2ccc3c(=O)n(CCCN(C)C)c(=O)c4c5[nH]c6ccccc6[nH]c5c(c1=O)c2c34.Cl.Cl`: the figures for the ΔTm in [1] and in test [11] were 2.7 °C and 1 °C, respectively. Also, the result in test [2], in test [10], in test [12], in test [18] and in [19] was inactive. Further, the result in test [3], in test [6], in test [8], in [13], in [16] and in [22] was Active. Further, the result in [23] was Active. In addition, the Tm in test [4] and in test [7] was > 90 °C each time. For the same compound, the IC50 turned out to be 80 nM in test [5] and 280 nM in test [15]. Also, the Kd in test [9] was found to be 196 nM; in test [20] it was 17.9 nM. For the same compound, in test [14], the ED75 turned out to be 370 nM. In addition, in [17], the EC50 was 2180 nM. The CI in test [21] is given as <1. The compound also came in with an RBA in test [24] of 100%.
